{
  "source": "paper PMC3048907",
  "about": "(Journal of medicinal chemistry, 2011)",
  "key": {"[1]": {"test_system": "A549 cells (microtubules and spindles)", "assay": "Immunofluorescence staining of tubulin", "assay_type": "cell-based, human", "settings": "for microtubules (α-tubulin immunofluorescence) / mitotic spindles (α-tubulin immunofluorescence): A549, 24 h, 0.1 nM 21, 100 nM colchicine, 1.5 nM pacritaxel, 500 nM doxorubicin; for concentration at which antimicrotubule activity was seen: within 24 hr"}, "tubulin": {"test_system": "tubulin", "assay": "Tubulin assembly assay", "assay_type": "biochemical", "settings": "10 μM tubulin, 20 min at 30 °C, highest concentration evaluated 40 μM"}, "human tumor cell lines": {"test_system": "human tumor cell lines", "assay": "Antiproliferative activity across the human tumor cell line panel", "assay_type": "cell-based", "procedure,_shortened": "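Cells kept in RPMI-1640 with 25 mM HEPES, 0.25% bicarbonate, 10% FBS and 100 μg/mL kanamycin; trypsinized, seeded at 1500–7500 cells/well. Test compound added from DMSO stock diluted in medium (DMSO ≤0.5% v/v). After 3 days, cells fixed in cold 50% TCA, stained with 0.4% sulforhodamine B, A562 read. GI50 = 50% growth reduction vs untreated; mean of ≥3 determinations.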"}, "[2]": {"test_system": "KB-VIN (MDR line overexpressing P-glycoprotein)", "assay": "Antiproliferative activity assay", "assay_type": "cell-based, human", "settings": "SRB assay, three days in culture; NA = not active, 20 μg/mL did not reach 50% inhibition"}, "KB-VIN versus KB": {"test_system": "KB-VIN versus KB", "settings": "P-gp overexpressing MDR tumor cell line vs non-MDR; cited from earlier work"}, "KB-VIN cells": {"test_system": "KB-VIN cells", "assay": "Verapamil reversal experiments", "assay_type": "cell-based, human", "settings": "for effect of verapamil co-treatment on cytotoxic activity (MDR-selectivity): co-treatment with verapamil 1 μg/mL"}},
  "data": [
    {"smiles": "CCC1=C(O)c2c(oc(-c3csc4ccccc34)cc2=O)C(CC)(CC)C1=O", "note": "[Compound 21, 2-(Benzo[b]thiophen-3′-yl)-6,8,8-triethyldesmosdumotin B]", "values": [
      {"measurement": "microtubules (α-tubulin immunofluorescence)", "setting": "[1]", "result": "undetectable"},
      {"measurement": "mitotic spindles (α-tubulin immunofluorescence)", "setting": "[1]", "result": "undetectable"},
      {"measurement": "fold lower concentration than colchicine for antimicrotubule activity", "setting": "[1]; A549 cells, 24 hr", "result": 1000, "unit": "fold"},
      {"measurement": "concentration at which antimicrotubule activity was seen", "setting": "[1]; A549 cells", "result": 0.1, "unit": "nM"}
    ]},
    {"smiles": "CCC1=C(O)c2c(oc(-c3ccc4ccccc4c3)cc2=O)C(CC)(CC)C1=O", "note": "[Compound 11, 2-(Naphthalen-2′-yl)-6,8,8-triethyldesmosdumotin B]", "values": [
      {"measurement": "Inhibition of tubulin assembly IC50 ± SD", "setting": "tubulin", "result": "Not obtainable ^c"}
    ]},
    {"smiles": "COc1cc2c(c(OC)c1OC)-c1ccc(OC)c(=O)cc1[C@@H](NC(C)=O)CC2", "note": "[colchicine]", "values": [
      {"measurement": "microtubules (α-tubulin immunofluorescence)", "setting": "[1]", "result": "undetectable"},
      {"measurement": "mitotic spindles (α-tubulin immunofluorescence)", "setting": "[1]", "result": "undetectable"},
      {"measurement": "concentration at which antimicrotubule activity was seen", "setting": "[1]; A549 cells", "result": 100, "unit": "nM"}
    ]},
    {"smiles": "CC1=C(O)C(C)(C)c2oc(-c3ccccc3)cc(=O)c2C1=O", "note": "[Compound 1, desmosdumotin B]", "values": [
      {"measurement": "activity against all non-MDR tumor cells", "setting": "human tumor cell lines", "result": "non-active"},
      {"measurement": "GI50 KB-VIN", "setting": "[2]", "result": "active"},
      {"measurement": "selectivity index [collateral sensitivity (CS), activity ratio of MDR line versus non-MDR line]", "setting": "KB-VIN versus KB", "result": "greater than 20"}
    ]},
    {"smiles": "CCC1=C(O)c2c(oc(-c3cccc4ccsc34)cc2=O)C(CC)(CC)C1=O", "note": "[Compound 27, 2-(Benzo[b]thiophen-7′-yl)-6,8,8-triethyldesmosdumotin B]", "values": [
      {"measurement": "effect of verapamil co-treatment on cytotoxic activity (MDR-selectivity)", "setting": "KB-VIN cells", "result": "partially reversed"}
    ]},
    {"smiles": "COc1cccc2c1C(=O)c1c(O)c3c(c(O)c1C2=O)C[C@@](O)(C(=O)CO)C[C@@H]3O[C@H]1C[C@H](N)[C@H](O)[C@H](C)O1", "note": "[doxorubicine]", "values": [
      {"measurement": "microtubules (α-tubulin immunofluorescence)", "setting": "[1]", "result": "detectable"},
      {"measurement": "mitotic spindles (α-tubulin immunofluorescence)", "setting": "[1]", "result": "undetectable"}
    ]},
    {"smiles": "CCC1=C(O)c2c(oc(-c3ccccc3)cc2=O)C(CC)(CC)C1=O", "note": "[Compound 2]", "values": [
      {"measurement": "activity against all non-MDR tumor cells", "setting": "human tumor cell lines", "result": "non-active"},
      {"measurement": "Inhibition of tubulin assembly IC50 ± SD", "setting": "tubulin", "result": "inactive"},
      {"measurement": "IC50", "setting": "tubulin; read-out: Inhibition of tubulin assembly IC50 ± SD", "result": "> 40", "unit": "µM"},
      {"measurement": "GI50 KB-VIN", "setting": "[2]", "result": "active"}
    ]},
    {"smiles": "COc1ccc(CCN(C)CCCC(C#N)(c2ccc(OC)c(OC)c2)C(C)C)cc1OC", "note": "(stereo not shown) [verapamil]", "values": [
      {"measurement": "effect of verapamil alone on replication of KB-VIN cells", "setting": "KB-VIN cells; verapamil 1 μg/mL", "result": "no effect"}
    ]},
    {"smiles": "CC(=O)O[C@H]1C(=O)[C@@]2(C)[C@H]([C@H](OC(=O)c3ccccc3)[C@]3(O)C[C@H](OC(=O)[C@H](O)[C@@H](NC(=O)c4ccccc4)c4ccccc4)C(C)=C1C3(C)C)[C@]1(OC(C)=O)CO[C@@H]1C[C@@H]2O", "note": "[pacritaxel]", "values": [
      {"measurement": "microtubules (α-tubulin immunofluorescence)", "setting": "[1]", "result": "detectable"},
      {"measurement": "mitotic spindles (α-tubulin immunofluorescence)", "setting": "[1]", "result": "clearly seen"}
    ]},
    {"smiles": "CCC1=C(O)c2c(oc(-c3csc4ccc(Br)cc34)cc2=O)C(CC)(CC)C1=O", "note": "[Compound 24, 2-(5′-Bromobenzo[b]thiophen-3′-yl)-6,8,8-triethyldesmosdumotin B]", "values": [
      {"measurement": "effect of verapamil co-treatment on cytotoxic activity (MDR-selectivity)", "setting": "KB-VIN cells", "result": "partially reversed"}
    ]}
  ]
}
